# How the values were obtained:
# Type in all cases: functional
# NCI-H522 = assay: Growth inhibition of human NCI-H522 cells incubated for 48 hrs by sulforhodamine B assay; conditions: NCI-H522, 48 h; for CC50: read-out: LC50 (the source's name)
# How it was run: (§1)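 NCI 60-line screen. Cells in RPMI-1640 with 5% FBS and 2 mM L-glutamine, preincubated 24 h, then time-zero plates TCA-fixed. Compounds from DMSO stocks given at five final concentrations (100, 10, 1.0, 0.1, 0.01 µM) for 48 h at 37 °C, 5% CO2. Cells fixed with 10% TCA, SRB-stained, read at 515 nm. GI50 is the concentration giving 50% lower net protein increase versus control.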
# OVCAR-8 = assay: Growth inhibition of human OVCAR8 cells incubated for 48 hrs by sulforhodamine B assay; conditions: OVCAR-8, 48 h
# How it was run: (§2)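 Five-dose NCI SRB assay at 100, 10, 1.0, 0.1 and 0.01 μM for 48 h at 37 °C, 5% CO2. Medium was RPMI-1640 with 5% FBS and 2 mM glutamine. Time-zero plates were TCA-fixed at compound addition, A515 read after SRB staining. GI50 was solved from [(Ti−Tz)/(C−Tz)]×100 = 50. Values beyond the tested range are given as > or <.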
# MDA-MB-468 = assay: Growth inhibition of human MDA-MB-468 cells incubated for 48 hrs by sulforhodamine B assay; conditions: MDA-MB-468, 48 h; for CC50: read-out: LC50 (the source's name); how it was run: as §2
# NCI-H322M = assay: Growth inhibition of human NCI-H322M cells incubated for 48 hrs by sulforhodamine B assay; conditions: for CC50: read-out: LC50 (the source's name); how it was run: as §2
# MDA-MB-435 = assay: Growth inhibition of human MDA-MB-435 cells incubated for 48 hrs by sulforhodamine B assay; conditions: MDA-MB-435, 48 h; for CC50: read-out: LC50 (the source's name); how it was run: as §2
# NCI-H23 = assay: Growth inhibition of human NCI-H23 cells incubated for 48 hrs by sulforhodamine B assay; conditions: NCI-H23, 48 h; for CC50: read-out: LC50 (the source's name); how it was run: as §2
# LOX IMVI = assay: Growth inhibition of human LOXIMVI cells incubated for 48 hrs by sulforhodamine B assay; conditions: for CC50: read-out: LC50 (the source's name); how it was run: as §2
# UACC-257 = assay: Growth inhibition of human UACC257 cells incubated for 48 hrs by sulforhodamine B assay; conditions: UACC-257, 48 h; for CC50: read-out: LC50 (the source's name)
# How it was run: (§3)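 NCI-60 panel cells grown in RPMI-1640 with 5% FBS and 2 mM L-glutamine, preincubated 24 h at 37 °C/5% CO2. Time-zero plates were TCA-fixed at compound addition. DMSO stocks were diluted in medium and tested at five final concentrations (100, 10, 1.0, 0.1, 0.01 µM) for 48 h. Cells were TCA-fixed, stained with SRB and read at 515 nm. GI50 = 50% lower net protein increase versus control.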
# U-251 = assay: Growth inhibition of human U251 cells incubated for 48 hrs by sulforhodamine B assay; conditions: U-251, 48 h; for CC50: read-out: LC50 (the source's name); how it was run: as §3
# TK-10 = assay: Growth inhibition of human TK10 cells incubated for 48 hrs by sulforhodamine B assay; conditions: TK-10, 48 h; for CC50: read-out: LC50 (the source's name); how it was run: as §1
# OVCAR-5 = assay: Growth inhibition of human OVCAR5 cells incubated for 48 hrs by sulforhodamine B assay; conditions: OVCAR-5, 48 h; for CC50: read-out: LC50 (the source's name); how it was run: as §1
# A549 = assay: Growth inhibition of human A549/ATCC cells incubated for 48 hrs by sulforhodamine B assay; conditions: A549, 48 h; how it was run: as §1
# IGROV-1 = assay: Growth inhibition of human IGROV1 cells incubated for 48 hrs by sulforhodamine B assay; conditions: IGROV-1, 48 h; for CC50: read-out: LC50 (the source's name); how it was run: as §1
# RXF 393 = assay: Growth inhibition of human RXF393 cells incubated for 48 hrs by sulforhodamine B assay; conditions: RXF 393, 48 h; for CC50: read-out: LC50 (the source's name); how it was run: as §2
# DU-145 = assay: Growth inhibition of human DU145 cells incubated for 48 hrs by sulforhodamine B assay; conditions: DU-145, 48 h; for CC50: read-out: LC50 (the source's name)
# How it was run: (§4)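 NCI five-dose SRB assay (100, 10, 1.0, 0.1, 0.01 µM) with 48 h exposure in RPMI-1640 with 5% FBS and 2 mM L-glutamine. Cells fixed with TCA and stained with SRB, read at 515 nm. GI50 is the concentration where [(Ti−Tz)/(C−Tz)]×100 = 50.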
# HCT-15 = assay: Growth inhibition of human HCT15 cells incubated for 48 hrs by sulforhodamine B assay; conditions: HCT-15, 48 h; for CC50: read-out: LC50 (the source's name); how it was run: as §1
# NCI/ADR-RES = assay: Growth inhibition of human NCI/ADR-RES cells incubated for 48 hrs by sulforhodamine B assay; conditions: for CC50: read-out: LC50 (the source's name); how it was run: as §1
# SF-539 = assay: Growth inhibition of human SF539 cells incubated for 48 hrs by sulforhodamine B assay; conditions: SF-539, 48 h; for CC50: read-out: LC50 (the source's name); how it was run: as §3
# RPMI-8226 = assay: Growth inhibition of human RPMI8226 cells incubated for 48 hrs by sulforhodamine B assay; conditions: RPMI-8226, 48 h; for CC50: read-out: LC50 (the source's name); how it was run: as §1
# HL-60(TB) = assay: Growth inhibition of human HL-60(TB) cells incubated for 48 hrs by sulforhodamine B assay; conditions: HL-60, 48 h; for CC50: read-out: LC50 (the source's name); how it was run: as §1
# MDA-MB-231 = assay: Growth inhibition of human MDA-MB-231 cells incubated for 48 hrs by sulforhodamine B assay; conditions: MDA-MB-231, 48 h; for CC50: read-out: LC50 (the source's name); how it was run: as §2
# NCI-H460 = assay: Growth inhibition of human NCI-H460 cells incubated for 48 hrs by sulforhodamine B assay; conditions: NCI-H460, 48 h; for CC50: read-out: LC50 (the source's name); how it was run: as §2
# UO-31 = assay: Growth inhibition of human UO31 cells incubated for 48 hrs by sulforhodamine B assay; conditions: UO-31, 48 h; how it was run: as §3
# SK-MEL-28 = assay: Growth inhibition of human SK-MEL-28 cells incubated for 48 hrs by sulforhodamine B assay; conditions: SK-MEL-28, 48 h; for CC50: read-out: LC50 (the source's name); how it was run: as §3
# UACC-62 = assay: Growth inhibition of human UACC62 cells incubated for 48 hrs by sulforhodamine B assay; conditions: UACC-62, 48 h; for CC50: read-out: LC50 (the source's name); how it was run: as §1
# EKVX = assay: Growth inhibition of human EKVX cells incubated for 48 hrs by sulforhodamine B assay; how it was run: as §4
# MCF7 = assay: Growth inhibition of human MCF7 cells incubated for 48 hrs by sulforhodamine B assay; conditions: MCF7, 48 h; for CC50: read-out: LC50 (the source's name); how it was run: as §1
# PC-3 = assay: Growth inhibition of human PC3 cells incubated for 48 hrs by sulforhodamine B assay; conditions: PC-3, 48 h; for CC50: read-out: LC50 (the source's name); how it was run: as §2
# SNB-75 = assay: Growth inhibition of human SNB75 cells incubated for 48 hrs by sulforhodamine B assay; conditions: SNB-75, 48 h; for CC50: read-out: LC50 (the source's name); how it was run: as §1
# SF-268 = assay: Growth inhibition of human SF268 cells incubated for 48 hrs by sulforhodamine B assay; conditions: SF-268, 48 h; for CC50: read-out: LC50 (the source's name); how it was run: as §2
structure (smiles),measurement,setting,value
COc1ccc(C2=NN(C=O)C(c3cccc(Nc4ccnc5cc(Cl)ccc45)c3)C2)cc1 (centres undefined),GI50,NCI-H522,1330 nM
same,CC50,NCI-H522,61900 nM
same,GI50,OVCAR-8,3290 nM
same,LC50 (concentration causing 50% net cell kill),OVCAR-8,> 100000 nM
same,GI50,MDA-MB-468,420 nM
same,CC50,MDA-MB-468,63800 nM
same,GI50,NCI-H322M,6510 nM
same,CC50,NCI-H322M,> 100000 nM
same,GI50,MDA-MB-435,370 nM
same,CC50,MDA-MB-435,> 100000 nM
same,GI50,NCI-H23,1870 nM
same,CC50,NCI-H23,> 100000 nM
same,GI50,LOX IMVI,2520 nM
same,CC50,LOX IMVI,39000 nM
same,GI50,UACC-257,3060 nM
same,CC50,UACC-257,> 100000 nM
same,GI50,U-251,2770 nM
same,CC50,U-251,51100 nM
same,GI50,TK-10,4240 nM
same,CC50,TK-10,61700 nM
same,GI50,OVCAR-5,11300 nM
same,CC50,OVCAR-5,> 100000 nM
same,GI50,A549,4630 nM
same,LC50 (concentration giving 50% net cell kill),A549,> 100000 nM
same,GI50,IGROV-1,3710 nM
same,CC50,IGROV-1,> 100000 nM
same,GI50,RXF 393,1660 nM
same,CC50,RXF 393,59200 nM
same,GI50,DU-145,3620 nM
same,CC50,DU-145,> 100000 nM
same,GI50,HCT-15,2130 nM
same,CC50,HCT-15,> 100000 nM
same,GI50,NCI/ADR-RES,1660 nM
same,CC50,NCI/ADR-RES,> 100000 nM
same,GI50,SF-539,2340 nM
same,CC50,SF-539,39700 nM
same,GI50,RPMI-8226,1360 nM
same,CC50,RPMI-8226,> 100000 nM
same,GI50,HL-60(TB),2030 nM
same,CC50,HL-60(TB),33600 nM
same,GI50,MDA-MB-231,4000 nM
same,CC50,MDA-MB-231,> 100000 nM
same,GI50,NCI-H460,2730 nM
same,CC50,NCI-H460,> 100000 nM
same,GI50,UO-31,3250 nM
same,CC50,UO-31; read-out: LC50 (the source's name),> 100000 nM
same,GI50,SK-MEL-28,8120 nM
same,CC50,SK-MEL-28,67100 nM
same,GI50,UACC-62,2410 nM
same,CC50,UACC-62,68100 nM
same,GI50,EKVX,2810 nM
same,LC50,EKVX,> 100000 nM
same,GI50,MCF7,1590 nM
same,CC50,MCF7,> 100000 nM
same,GI50,PC-3,2870 nM
same,CC50,PC-3,> 100000 nM
same,GI50,SNB-75,2560 nM
same,CC50,SNB-75,> 100000 nM
same,GI50,SF-268,4790 nM
same,CC50,SF-268,> 100000 nM
COc1ccc(C(=O)/C=C/c2cccc(Nc3ccnc4cc(Cl)ccc34)c2)cc1,GI50,NCI-H522,1880 nM
same,CC50,NCI-H522,> 100000 nM
same,GI50,OVCAR-8,2260 nM
same,LC50 (concentration causing 50% net cell kill),OVCAR-8,> 100000 nM
same,GI50,MDA-MB-468,580 nM
same,CC50,MDA-MB-468,> 100000 nM
same,GI50,NCI-H322M,2690 nM
same,CC50,NCI-H322M,> 100000 nM
same,GI50,MDA-MB-435,2130 nM
same,CC50,MDA-MB-435,> 100000 nM
same,GI50,NCI-H23,1490 nM
same,CC50,NCI-H23,> 100000 nM
same,GI50,LOX IMVI,1580 nM
same,CC50,LOX IMVI,> 100000 nM
same,GI50,UACC-257,2070 nM
same,CC50,UACC-257,> 100000 nM
same,GI50,U-251,1730 nM
same,CC50,U-251,23700 nM
same,GI50,TK-10,1640 nM
same,CC50,TK-10,> 100000 nM
same,GI50,OVCAR-5,2600 nM
same,CC50,OVCAR-5,> 100000 nM
same,GI50,A549,2780 nM
same,LC50 (concentration giving 50% net cell kill),A549,> 100000 nM
same,GI50,IGROV-1,1440 nM
same,CC50,IGROV-1,> 100000 nM
same,GI50,RXF 393,1820 nM
same,CC50,RXF 393,> 100000 nM
same,GI50,DU-145,2450 nM
same,CC50,DU-145,> 100000 nM
same,GI50,HCT-15,2040 nM
same,CC50,HCT-15,> 100000 nM
same,GI50,NCI/ADR-RES,1160 nM
same,CC50,NCI/ADR-RES,> 100000 nM
same,GI50,SF-539,1700 nM
same,CC50,SF-539,> 100000 nM
same,GI50,RPMI-8226,570 nM
same,CC50,RPMI-8226,> 100000 nM
same,GI50,HL-60(TB),2980 nM
same,CC50,HL-60(TB),> 100000 nM
same,GI50,MDA-MB-231,1910 nM
same,CC50,MDA-MB-231,> 100000 nM
same,GI50,NCI-H460,2230 nM
same,CC50,NCI-H460,> 100000 nM
same,GI50,UO-31,1030 nM
same,GI50,SK-MEL-28,1870 nM
same,CC50,SK-MEL-28,> 100000 nM
same,GI50,UACC-62,1190 nM
same,CC50,UACC-62,> 100000 nM
same,GI50,EKVX,1750 nM
same,LC50,EKVX,> 100000 nM
same,GI50,MCF7,1820 nM
same,CC50,MCF7,> 100000 nM
same,GI50,PC-3,2510 nM
same,CC50,PC-3,> 100000 nM
same,GI50,SNB-75,1510 nM
same,CC50,SNB-75,> 100000 nM
same,GI50,SF-268,2470 nM
same,CC50,SF-268,> 100000 nM

# From ChEMBL document CHEMBL4038284, “Synthesis of novel quinoline-based 4,5-dihydro-1H-pyrazoles as potential anticancer, antifungal, antibacterial and antiprotozoal agents” (Eur J Med Chem, 2017)
